Source: PMC7672428 (Nucleic Acids Research, 2020)

What was measured:
Ku70/80 = Ku70/80 (Homo sapiens, UniProt P12956+P13010); assay: Electrophoretic mobility shift assay; assay type: binding
Procedure, shortened: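 Purified Ku pre-incubated with varying concentrations of test compound, then added to 5′-[32P]-labeled 30-bp duplex DNA made by annealing a labeled strand to its complement. Incubated 30 min at 25°C, resolved on a 6% non-denaturing polyacrylamide gel, then phosphorimaged and quantified. Triplicate titrations, IC50 from fitted binding curves.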

[1] = test system: Ku80-null mouse embryo fibroblasts (MEF); assay: CCK-8 cell viability, Ku80-null MEF; assay type: cell-based
Procedure, shortened: (§1)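 Ku80-wt and Ku80-null MEFs in RPMI with 10% FBS, 5 × 10^3 per well, grown 24 h before treatment. Exposed 48 h in Opti-MEM to vehicle or 20 μM test compound, concurrently with indicated bleomycin concentrations (or compound alone), 1% DMSO constant. CCK-8 about 2 h, A450 read; percent viability relative to vehicle controls. Mean and SEM of triplicates.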

DNA-PK = DNA-PK (Homo sapiens, UniProt P12956+P13010); assay: DNA-PK phosphoryl-transferase kinase assay with p53 peptide substrate; assay type: biochemical
Procedure, shortened: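 DNA-PKcs purified from HeLa or HEK 293 cells and combined with Ku; test compound pre-incubated with the enzyme 15 min. Reaction started with ATP, unlabeled 30-bp duplex DNA and synthetic p53-based peptide. [32P] transfer run at 37°C for 15 min, stopped with 30% acetic acid, spotted on P81 filters and washed. Read by phosphorimaging. Triplicate titrations, IC50 from fitted binding curves.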

Ku protein = Ku protein (Homo sapiens, UniProt P12956+P13010); assay: Thermal-shift assay; assay type: binding
Procedure, shortened: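 Purified Ku70/80 (baculovirus-infected Sf9 cells) mixed with DMSO vehicle or a fixed test-compound concentration, then split into aliquots. Aliquots heated 3 min at a range of temperatures, cooled to 4 °C and spun at 12,000 × g for 20 min. Soluble Ku70 detected by SDS-PAGE western blot with chemiluminescence. Band intensities normalised to the 40 °C point, fit to a 4-parameter sigmoid, giving T1/2.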

MELK kinase = MELK kinase (Homo sapiens, UniProt Q14680); assay: Kinase screen; assay type: biochemical; settings: 2.5 μM
Procedure, shortened: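 Panel of 24 kinases, each with its own substrate, run in triplicate with or without 2.5 μM test compound using ADP-Glo. After ATP depletion, generated ADP was read by coupled luciferase luminescence. Percent activity remaining, or inhibition, calculated relative to DMSO vehicle controls.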

[2] = test system: DNA-PKcs p-S2056 in H460 cells; assay: Immunofluorescence of DNA-PKcs p-S2056 after Bleomycin; assay type: cell-based; settings: 20 μM, concurrent or 1-2 h pre-incubation, 10 μM Bleomycin 1 h
Procedure, shortened: (§2)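 H460 cells on coverslips overnight, then 10 μM bleomycin for 1 h at 37 °C with 20 μM test compound, given concurrently or after 1 or 2 h preincubation; controls in 1% DMSO. Fixed in 4% PFA, permeabilised in 0.1% Triton, blocked. Stained with anti-p-DNA-PKcs S2056 and anti-γH2AX S139 (1:200, overnight 4 °C), plus DAPI. Fiji scored p-S2056 intensity and γH2AX foci over 200 cells; median, unpaired t-test.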

γ-H2AX in H460 cells = assay: Immunofluorescence of γ-H2AX after Bleomycin; assay type: cell-based; settings: 20 μM, 10 μM Bleomycin 1 h
Procedure, shortened: as §2

H460 cells [3] = assay: CRISPR/Cas9 HDR-mediated gene insertion at EMX1; assay type: cell-based; settings: 20 μM
Procedure, shortened: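 Donor carrying GFP and a puromycin-resistance gene, flanked by 800 bp homology arms to an EMX1 CRISPR cut site, co-transfected into H460 cells with EMX1 gRNA and Cas9 plasmids, with vehicle or 20 μM test compound. Junctional PCR on genomic DNA scored precise homologous integration among puromycin-resistant clones.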

H460 cells [4] = assay: CCK-8 cell viability with etoposide; assay type: cell-based; settings: 20 μM, 48 h
Procedure, shortened: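 H460 cells in RPMI with 10% FBS, plated at 5 × 10^3 per well and grown 24 h. Treated 48 h in Opti-MEM with 20 μM test compound or vehicle plus indicated etoposide concentrations, DMSO held at 1%. CCK-8 added for about 2 h, then A450 read; percent viability taken relative to vehicle-treated controls. Mean and SEM of triplicates.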

[5] = test system: Ku80-wt mouse embryo fibroblasts (MEF); assay: CCK-8 cell viability, wild type MEF; assay type: cell-based; settings: 20 μM
Procedure, shortened: as §1

Solubility and stability = assay type: physicochemical

Chain of Ku70/80 (P12956 whole entry): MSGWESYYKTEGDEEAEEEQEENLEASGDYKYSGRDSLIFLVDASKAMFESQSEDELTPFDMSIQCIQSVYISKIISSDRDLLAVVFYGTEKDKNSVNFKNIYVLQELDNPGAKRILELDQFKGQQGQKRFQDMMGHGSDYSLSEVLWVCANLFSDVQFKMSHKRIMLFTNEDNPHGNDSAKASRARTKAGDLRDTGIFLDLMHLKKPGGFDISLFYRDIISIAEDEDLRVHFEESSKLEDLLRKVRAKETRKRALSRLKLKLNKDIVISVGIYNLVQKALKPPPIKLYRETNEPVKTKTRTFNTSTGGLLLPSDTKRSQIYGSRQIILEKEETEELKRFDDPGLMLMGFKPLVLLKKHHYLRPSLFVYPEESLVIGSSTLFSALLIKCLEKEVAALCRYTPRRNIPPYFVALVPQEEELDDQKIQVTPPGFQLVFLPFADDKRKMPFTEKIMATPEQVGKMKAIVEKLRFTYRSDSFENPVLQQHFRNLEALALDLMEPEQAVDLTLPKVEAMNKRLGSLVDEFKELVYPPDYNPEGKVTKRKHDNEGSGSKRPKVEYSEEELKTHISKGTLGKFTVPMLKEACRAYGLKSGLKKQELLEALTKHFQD
Chain of Ku70/80 (P13010 whole entry): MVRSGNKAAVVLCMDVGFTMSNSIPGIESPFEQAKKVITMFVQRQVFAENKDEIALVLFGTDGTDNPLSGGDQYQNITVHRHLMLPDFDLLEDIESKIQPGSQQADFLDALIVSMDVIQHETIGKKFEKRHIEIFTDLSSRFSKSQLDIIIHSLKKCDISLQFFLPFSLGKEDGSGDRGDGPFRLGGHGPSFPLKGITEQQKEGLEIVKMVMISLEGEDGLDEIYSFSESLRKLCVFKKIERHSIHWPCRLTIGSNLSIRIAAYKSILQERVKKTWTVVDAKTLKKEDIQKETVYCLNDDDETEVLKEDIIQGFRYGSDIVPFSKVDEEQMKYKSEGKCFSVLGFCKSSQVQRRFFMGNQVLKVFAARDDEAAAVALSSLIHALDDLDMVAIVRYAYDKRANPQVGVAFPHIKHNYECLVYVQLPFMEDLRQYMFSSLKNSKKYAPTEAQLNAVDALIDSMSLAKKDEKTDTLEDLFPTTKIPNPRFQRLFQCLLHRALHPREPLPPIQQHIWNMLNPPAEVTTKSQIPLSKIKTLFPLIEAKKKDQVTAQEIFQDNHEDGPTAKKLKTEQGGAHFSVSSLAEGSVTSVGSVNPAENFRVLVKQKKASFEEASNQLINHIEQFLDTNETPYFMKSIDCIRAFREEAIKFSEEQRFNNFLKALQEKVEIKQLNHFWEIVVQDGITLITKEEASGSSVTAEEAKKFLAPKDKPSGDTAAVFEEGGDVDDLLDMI
Chain of DNA-PK (P12956 whole entry): as the sequence (P12956 whole entry) above
Chain of DNA-PK (P13010 whole entry): as the sequence (P13010 whole entry) above
Chain of Ku protein (P12956 whole entry): as the sequence (P12956 whole entry) above
Chain of Ku protein (P13010 whole entry): as the sequence (P13010 whole entry) above
Chain of MELK kinase (Q14680 whole entry): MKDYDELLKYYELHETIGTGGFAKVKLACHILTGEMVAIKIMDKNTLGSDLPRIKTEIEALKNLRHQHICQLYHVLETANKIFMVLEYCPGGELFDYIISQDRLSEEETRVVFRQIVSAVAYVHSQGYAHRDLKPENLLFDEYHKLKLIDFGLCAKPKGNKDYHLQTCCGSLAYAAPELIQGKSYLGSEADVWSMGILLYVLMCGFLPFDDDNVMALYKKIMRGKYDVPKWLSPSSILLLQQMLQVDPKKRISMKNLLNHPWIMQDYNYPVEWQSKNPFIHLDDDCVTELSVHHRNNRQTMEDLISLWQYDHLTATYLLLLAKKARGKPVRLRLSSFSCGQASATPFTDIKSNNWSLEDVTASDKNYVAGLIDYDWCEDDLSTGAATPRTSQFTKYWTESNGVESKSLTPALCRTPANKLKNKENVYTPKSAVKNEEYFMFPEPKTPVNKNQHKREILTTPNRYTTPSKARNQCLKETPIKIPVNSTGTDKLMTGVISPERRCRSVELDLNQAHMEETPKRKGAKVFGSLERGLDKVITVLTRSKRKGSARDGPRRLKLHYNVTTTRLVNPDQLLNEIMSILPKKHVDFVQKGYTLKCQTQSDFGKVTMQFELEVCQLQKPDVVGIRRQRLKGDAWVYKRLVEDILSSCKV

Q: With `O=c1cc(N2CCOCC2)oc2c(-c3cccc4c3sc3ccccc34)cccc12` [NU7441, reference compound] as the molecule, how does the “impact on Ku–DNA binding activity” value (Ku70/80) read?
A: The value was “no impact”.

Q: With Bleomycin [reference compound] as the molecule, how does the “increased sensitivity of Ku80-null cells compared to wt MEFs” value ([1]; 48 h, CCK-8) read?
A: The value was about 6 fold.

Q: Which IC50 (Ku70/80) does the source give for `COc1cccc(NC(=O)c2cc(-c3ccc(CC4C(=O)N(c5cccc(-c6nnn[nH]6)c5)N=C4C)o3)ccc2Cl)c1` (stereo not drawn) [compound 245] here?
A: Its IC50 is 1.99 ± 0.9 µM.

Q: And the IC50 (DNA-PK)?
A: The IC50 was 0.24 ± 0.015 µM.

Q: What about the “shift in Tm of Ku” value (Ku protein; vs vehicle Tm of 50°C) of the same molecule?
A: The value was 6 °C.

Q: What about the “Tm of Ku” value (Ku protein; with compound) of the same molecule?
A: Its value is 56 °C.

Q: And the “inhibition of MELK kinase” value (MELK kinase)?
A: Its value is “moderate inhibition”.

Q: And the “DNA-PKcs Ser 2056 phosphorylation in cells” value [2]?
A: The value was “reduced Ser 2056 phosphorylation”.

Q: And the “γ-H2AX (DDR)” value (γ-H2AX in H460 cells)?
A: The value was “inhibition of the DDR”.

Q: What about the “Insertion efficiency (%)” value (H460 cells [3]) of the same molecule?
A: Its value is 80%.

Q: For `COc1cccc(NC(=O)c2cc(-c3ccc(CC4C(=O)N(c5cccc(C(=O)O)c5)N=C4C(F)(F)F)o3)ccc2Cl)c1` (stereo not drawn) [compound 322], which IC50 (Ku70/80) is on record?
A: The IC50 was 2.66 ± 0.3 µM.

Q: What about the IC50 (DNA-PK) of the same molecule?
A: The IC50 was 0.11 ± 0.02 µM.

Q: And the sensitization to etoposide (H460 cells [4])?
A: Its sensitization to etoposide is “Sensitization to etoposide”.

Q: Which IC50 (Ku70/80) does the source give for `COc1cccc(NC(=O)c2cc(-c3ccc(CC4C(=O)N(c5cccc(C(=O)O)c5)N=C4C)o3)ccc2Cl)c1` (stereo not drawn) [compound 149] here?
A: Its IC50 is 3.72 ± 1.5 µM.

Q: What about the IC50 (DNA-PK) of the same molecule?
A: The IC50 was 0.5 ± 0.03 µM.

Q: What does the source list for `COc1cccc(NC(=O)c2cc(-c3ccc(/C=C4\C(=O)N(c5cccc(C(=O)O)c5)N=C4C)o3)ccc2Cl)c1` [compound 68]?
A: fold increase in Ku–DNA binding inhibitory activity (Ku70/80; on incorporation of 3-methoxyphenyl amide into X80): 4 fold; IC50 (DNA-PK): 3.12 ± 0.7 µM; sensitivity to Bleomycin induced by compound, wild type cells ([5]; concurrent 48 h with Bleomycin): increased sensitivity; reduction in survival, single agent ([5]; preliminary single agent experiments): < 10%; sensitivity to Bleomycin induced by compound, Ku80-null cells ([1]; 20 μM, concurrent 48 h with Bleomycin): no significant increase in sensitivity; solubility compared to 5102 and 5135 (Solubility and stability): significant increase in solubility
